Laboratory results published in ChEMBL document CHEMBL4699669, “Discovery of a Potent Adenine-Benzyltriazolo-Pleuromutilin Conjugate with Pronounced Antibacterial Activity against MRSA” (J Med Chem, 2020).
In brackets after ≈: the same amount, converted by molar mass.

Experiments:
Staphylococcus aureus [1] = test: Antibacterial activity against methicilin-resistant Staphylococcus aureus 52518 incubated for 20 to 24 hrs by microbroth dilution assay; format: functional; conditions: time hrs 20-24
In short: (§1)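 Broth microdilution per EUCAST in Mueller-Hinton broth. Inoculum 5.0·10^5 CFU/mL, prepared from overnight single-colony cultures at OD600 0.1 then diluted 100x. Final compound concentrations 0.015–16 µg/mL. Incubation at 37 °C for 20–24 h, protected from light. MIC is the lowest concentration with no visible growth. Each replicate uses three cultures; n = 2–3.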

Staphylococcus aureus [2] = test: Antibacterial activity against methicilin-resistant Staphylococcus aureus 4828 incubated for 20 to 24 hrs by microbroth dilution assay; format: functional; conditions: time hrs 20-24; in short: as §1
Staphylococcus aureus [3] = test: Antibacterial activity against methicilin-resistant Staphylococcus aureus 55508 incubated for 20 to 24 hrs by microbroth dilution assay; format: functional; conditions: time hrs 20-24; in short: as §1
Caco-2 [4] = test: Cytotoxicity against human Caco2 cells assessed as cell viability at 33 ug/ml incubated for 3 hrs by MTT assay; format: cell-based; conditions: caco-2, 3 h, dose 33 µg/ml
In short: (§2)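 Undifferentiated Caco-2 cells, medium aspirated, treated 3 h at 37 °C, 220 rpm with compound in HEPES-buffered HBSS (HBSS alone as negative control, SDS as positive control). MTT then added (final 0.5 mg mL⁻¹) for 2 h more. Formazan dissolved overnight at 4 °C in 10 mM HCl/50% isobutanol/10% SDS. Mean ± SD of 3 wells, one passage.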

Staphylococcus aureus [5] = test: Antibacterial activity against methicilin-resistant Staphylococcus aureus USA300 FPR3757 incubated for 20 to 24 hrs by microbroth dilution assay; format: functional; conditions: time hrs 20-24; in short: as §1
Caco-2 [6] = test: Cytotoxicity against differentiated human Caco2 cells assessed as ATP level at 33 ug/ml incubated for 3 hrs by Cell-titer Glo assay; format: cell-based; conditions: caco-2, 3 h, dose 33 µg/ml
In short: (§3)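 Cells rinsed of growth medium, then exposed 3 h at 37 °C, 220 rpm, light-protected, to compound in HBSS with 10 mM HEPES, pH 7.4 (final DMSO <1% at top concentrations). Plates equilibrated 10 min at rt, CellTiter-Glo 2.0 added, mixed 2 min, signal stabilized 10 min. Luminescence (ATP) normalized to HBSS-only control cells. Mean ± SD of 3 wells, one passage.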

[7] = test system: Staphylococcus epidermidis; test: Antibacterial activity against methicilin-resistant Staphylococcus epidermis 933010 incubated for 20 to 24 hrs by microbroth dilution assay; format: functional; conditions: time hrs 20-24; in short: as §1
Staphylococcus aureus [8] = test: Antibacterial activity against methicilin-resistant Staphylococcus aureus USA300 FPR3757 incubated for 20 hrs by microbroth dilution assay; format: functional
In short: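 MBC determined from a completed MIC replicate (MRSA USA300 FPR3757, Mueller-Hinton, 5.0·10^5 CFU/mL). […] MBC is the lowest concentration giving a 99.9% reduction of the starting inoculum; n = 3.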

Caco-2 [9] = test: Cytotoxicity against differentiated human Caco2 cells assessed as increase in ATP level at 33 ug/ml incubated for 3 hrs by Cell-titer Glo assay; format: cell-based; conditions: caco-2, 3 h, dose 33 µg/ml; in short: as §3
Caco-2 [10] = test: Cytotoxicity against human Caco2 cells assessed as cell viability at 100 ug/ml incubated for 3 hrs by MTT assay; format: cell-based; conditions: caco-2, 3 h, dose 100 µg/ml; in short: as §2
Caco-2 [11] = test: Cytotoxicity against undifferentiated human Caco2 cells assessed as ATP level at 100 ug/ml incubated for 3 hrs by Cell-titer Glo assay; format: cell-based; conditions: caco-2, 3 h, dose 100 µg/ml; in short: as §3
[12] = Cytotoxicity against human PC3 cells assessed as decrease in ATP level at 100 ug/ml incubated for 3 hrs by Cell-titer Glo assay relative to control; format: cell-based, PC-3; conditions: at 100 µg/mL, read-out: INH; in short: as §3
Caco-2 [13] = test: Cytotoxicity against differentiated human Caco2 cells assessed as increase in ATP level at 100 ug/ml incubated for 3 hrs by Cell-titer Glo assay; format: cell-based; conditions: caco-2, 3 h, dose 100 µg/ml; in short: as §3

Structure (SMILES) | MIC (Staphylococcus aureus [1]) [µg/mL] | MIC (Staphylococcus aureus [2]) [µg/mL] | MIC (Staphylococcus aureus [3]) [µg/mL] | Activity (Caco-2 [4]) | MIC (Staphylococcus aureus [5]) [µg/mL] | Activity (Caco-2 [6]) | MIC [7] [µg/mL] | MBC (Staphylococcus aureus [8]) [µg/mL] | Activity (Caco-2 [9]) | Activity (Caco-2 [10]) | Activity (Caco-2 [11]) | cytotoxicity at 3 h, 100 ug/ml [12] [%] | Activity (Caco-2 [13])
C=C[C@]1(C)C[C@@H](OC(=O)CS[C@@H]2C[C@H]3CC[C@@H](C2)N3C)[C@]2(C)[C@H](C)CC[C@]3(CCC(=O)[C@H]32)[C@@H](C)[C@@H]1O [RETAPAMULIN] | 0.12 (≈ 0.232 µM) | 0.25 (≈ 0.483 µM) | 0.25 (≈ 0.483 µM) | Non-Toxic | 0.25 (≈ 0.483 µM) | Non-Toxic | 0.5 (≈ 0.966 µM) | > 2 | Toxic | – | – | – | –
C=C[C@]1(C)C[C@@H](OC(=O)CSC(C)(C)CNC(=O)[C@H](N)C(C)C)[C@]2(C)[C@H](C)CC[C@]3(CCC(=O)[C@H]32)[C@@H](C)[C@@H]1O [VALNEMULIN] | 0.06 (≈ 0.106 µM) | 0.06 (≈ 0.106 µM) | 0.12 (≈ 0.212 µM) | – | 0.06 (≈ 0.106 µM) | – | 0.25 (≈ 0.443 µM) | 0.12 (≈ 0.212 µM) | – | Non-Toxic | Non-Toxic | 22 | Toxic
